The source of these data is ChEMBL document CHEMBL3259551, “Novel delta opioid receptor agonists with oxazatricyclodecane structure” (ACS Med Chem Lett, 2014).

Data set [1] has as its target Mu-type opioid receptor (Mus musculus, UniProt P42866). Nature of the data set: Displacement of [3H]DAMGO from mu opioid receptor in mouse whole brain […] membrane. The format is tissue-based. The procedure, abridged:
(§1)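 Competitive binding run in duplicate. MOR used [3H]DAMGO and DOR used [3H]DPDPE, both on mouse whole-brain membranes without cerebellum. KOR used [3H]U-69,593 on guinea pig cerebellum membranes.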

Data set [2] has as its target Delta-type opioid receptor (Mus musculus, UniProt P32300). Nature of the data set: Displacement of [3H]DPDPE from delta opioid receptor in mouse whole brain […] membrane. It counts as tissue-based. The method in brief: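 Competitive binding run in duplicate. MOR used [3H]DAMGO and DOR used [3H]DPDPE, both on mouse whole-brain membranes without cerebellum.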

The target in data set [3] is Kappa-type opioid receptor (Cavia porcellus, UniProt P41144). Nature of the data set: Displacement of [3H]U69593 from kappa opioid receptor in guinea pig cerebellum membrane. The procedure, abridged: as §1
Kappa-type opioid receptor (Cavia porcellus, UniProt P41144), sequence (P41144 whole entry): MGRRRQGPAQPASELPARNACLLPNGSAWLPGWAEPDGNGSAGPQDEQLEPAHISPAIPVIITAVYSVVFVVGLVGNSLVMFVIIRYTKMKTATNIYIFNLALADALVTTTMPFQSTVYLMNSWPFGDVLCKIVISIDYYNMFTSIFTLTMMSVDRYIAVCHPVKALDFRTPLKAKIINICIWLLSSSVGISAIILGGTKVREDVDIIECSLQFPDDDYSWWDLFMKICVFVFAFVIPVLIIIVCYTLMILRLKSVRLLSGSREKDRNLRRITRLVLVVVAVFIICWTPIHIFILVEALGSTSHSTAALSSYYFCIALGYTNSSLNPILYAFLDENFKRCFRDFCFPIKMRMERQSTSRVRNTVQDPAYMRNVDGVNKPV
Background: Displacement assays read how much labelled ligand stays bound in the presence of the test substance.

The species entered for data set [4] is Mus musculus. Nature of the data set: Selectivity ratio of Ki for mouse mu opioid receptor to Ki for mouse delta opioid receptor.
A short description of data set [5]: Selectivity ratio of Ki for guinea pig kappa opioid receptor to Ki for mouse delta opioid receptor.
In data set [6] the target is T1, Mu-type opioid receptor (Homo sapiens, UniProt P35372). Kind of data set: Agonist activity at human mu opioid receptor expressed in CHO cells assessed as [35S]-GTP[gammaS] binding. The format is cell-based. The procedure, abridged:
(§2)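 Human MOR, DOR or KOR expressed in CHO cells; [35S]GTPγS binding run in duplicate. Emax is the % of the response to DAMDO for MOR, SNC80 for DOR and U-69,593 for KOR.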
(In general: Binding of GTPγS marks nucleotide exchange on a G protein.)

Data set [7] addresses T1, Mu-type opioid receptor. Nature of the data set: Agonist activity at human mu opioid receptor expressed in CHO cells assessed as [35S]-GTP[gammaS] binding relative to DAMDO. The format is cell-based. The procedure, abridged:
as §2

The target in data set [8] is T2, Delta-type opioid receptor (Homo sapiens, UniProt P41143). Nature of the data set: Agonist activity at human delta opioid receptor expressed in CHO cells assessed as [35S]-GTP[gammaS] binding. The format is functional, cell-based. The method in brief: as §2
T2 sequence (P41143 whole entry): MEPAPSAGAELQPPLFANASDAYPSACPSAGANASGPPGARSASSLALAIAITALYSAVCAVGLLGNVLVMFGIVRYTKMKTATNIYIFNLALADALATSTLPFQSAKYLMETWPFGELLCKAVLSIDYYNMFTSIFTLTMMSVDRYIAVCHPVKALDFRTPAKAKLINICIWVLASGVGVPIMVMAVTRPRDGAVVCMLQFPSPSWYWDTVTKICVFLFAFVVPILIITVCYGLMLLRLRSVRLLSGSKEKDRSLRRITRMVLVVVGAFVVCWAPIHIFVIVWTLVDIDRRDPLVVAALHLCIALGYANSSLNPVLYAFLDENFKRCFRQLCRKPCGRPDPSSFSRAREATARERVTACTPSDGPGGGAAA
For data set [9], the target named is T2, Delta-type opioid receptor. Kind of data set: Agonist activity at human delta opioid receptor expressed in CHO cells assessed as [35S]-GTP[gammaS] binding relative to SNC80. The format is functional, cell-based. The procedure, abridged:
as §2

For data set [10], the target named is T1, Mu-type opioid receptor. Kind of data set: Agonist activity at human mu opioid receptor expressed in HEK293 cells by CellKey method. The format is cell-based. The method in brief: (§3)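 Label-free CellKey impedance biosensor readout of receptor activity in HEK293 cells expressing human MOR, DOR or KOR, run in duplicate.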
For data set [11], the target named is T1, Mu-type opioid receptor. Nature of the data set: Agonist activity at human mu opioid receptor expressed in HEK293 cells by CellKey method relative to DAMDO. It counts as cell-based.
For data set [12], the target named is T2, Delta-type opioid receptor. Nature of the data set: Agonist activity at human delta opioid receptor expressed in HEK293 cells by CellKey method. It counts as cell-based. The procedure, abridged: (§4)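 Label-free CellKey impedance biosensor readout of receptor activity in HEK293 cells expressing human MOR, DOR or KOR, run in duplicate. Emax is the % of the response to DAMGO for MOR, SNC80 for DOR and (−)-U-50,488H for KOR.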

Data set [13] has as its target T2, Delta-type opioid receptor. Kind of data set: Agonist activity at human delta opioid receptor expressed in HEK293 cells by CellKey method relative to SNC80. It counts as cell-based. The method in brief: as §4
In data set [14] the target is T3, Kappa-type opioid receptor (Homo sapiens, UniProt P41145). Nature of the data set: Agonist activity at human kappa opioid receptor expressed in HEK293 cells by CellKey method. The format is cell-based. The method in brief:
as §3

The target in data set [15] is T3, Kappa-type opioid receptor. Kind of data set: Agonist activity at human kappa opioid receptor expressed in HEK293 cells by CellKey method relative to (-)U50488H. It counts as cell-based. The procedure, abridged:
as §4

The target in data set [16] is T3, Kappa-type opioid receptor. Nature of the data set: Agonist activity at human kappa opioid receptor expressed in CHO cells assessed as [35S]-GTP[gammaS] binding. The format is functional, cell-based. The procedure, abridged: as §2
Data set [17] concerns the target T3, Kappa-type opioid receptor. Nature of the data set: Agonist activity at human kappa opioid receptor expressed in CHO cells assessed as [35S]-GTP[gammaS] binding relative to U69593. It counts as functional, cell-based. The procedure, abridged:
as §2

Data set [18] concerns Mus musculus. Kind of data set: Analgesic activity in sc dosed mouse assessed as inhibition of acetic acid-induced writhing treated after 15 mins of acetic acid-challenge. It counts as functional. The procedure, abridged: (§5)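 Mice dosed subcutaneously, then scored in the acetic acid writhing test and watched for convulsive behaviour. […] taken from the dose–response. Antagonist reversal tested with NTI, β-FNA or nor-BNI. Groups compared against saline-treated mice by one-way ANOVA with Bonferroni's test.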
On the technique in general: An intraperitoneal irritant provokes the stretching counted in writhing tests.

In data set [19] the test system is Mus musculus. Kind of data set: Toxicity in mouse assessed as induction of convulsion at 1 to 10 mg/kg, sc. It counts as organism-based. On the set-up: dose 1-10 mg/kg, route subcutaneous. Particulars: in vivo. The procedure, abridged:
as §5

Delta-type opioid receptor (Mus musculus, UniProt P32300), sequence (P32300 whole entry): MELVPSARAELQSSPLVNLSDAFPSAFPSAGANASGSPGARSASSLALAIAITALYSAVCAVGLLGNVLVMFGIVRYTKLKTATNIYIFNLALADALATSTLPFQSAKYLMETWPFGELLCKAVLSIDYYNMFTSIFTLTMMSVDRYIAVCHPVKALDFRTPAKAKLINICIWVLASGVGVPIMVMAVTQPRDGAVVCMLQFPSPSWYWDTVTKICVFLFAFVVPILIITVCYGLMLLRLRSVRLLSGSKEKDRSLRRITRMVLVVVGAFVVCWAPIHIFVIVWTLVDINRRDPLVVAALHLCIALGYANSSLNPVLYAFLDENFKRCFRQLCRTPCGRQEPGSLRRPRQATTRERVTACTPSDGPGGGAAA
Mu-type opioid receptor (Mus musculus, UniProt P42866), sequence (P42866 whole entry): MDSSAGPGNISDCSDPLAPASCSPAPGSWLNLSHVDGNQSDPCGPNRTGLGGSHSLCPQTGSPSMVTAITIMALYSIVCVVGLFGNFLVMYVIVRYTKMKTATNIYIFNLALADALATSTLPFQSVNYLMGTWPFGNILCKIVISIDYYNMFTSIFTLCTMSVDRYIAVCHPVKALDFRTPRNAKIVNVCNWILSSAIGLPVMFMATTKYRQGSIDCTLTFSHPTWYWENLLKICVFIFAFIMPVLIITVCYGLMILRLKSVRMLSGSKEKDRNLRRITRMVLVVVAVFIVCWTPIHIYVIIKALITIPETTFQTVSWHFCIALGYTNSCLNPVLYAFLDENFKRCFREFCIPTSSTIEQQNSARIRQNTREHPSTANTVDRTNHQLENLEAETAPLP
T3 sequence (P41145 whole entry): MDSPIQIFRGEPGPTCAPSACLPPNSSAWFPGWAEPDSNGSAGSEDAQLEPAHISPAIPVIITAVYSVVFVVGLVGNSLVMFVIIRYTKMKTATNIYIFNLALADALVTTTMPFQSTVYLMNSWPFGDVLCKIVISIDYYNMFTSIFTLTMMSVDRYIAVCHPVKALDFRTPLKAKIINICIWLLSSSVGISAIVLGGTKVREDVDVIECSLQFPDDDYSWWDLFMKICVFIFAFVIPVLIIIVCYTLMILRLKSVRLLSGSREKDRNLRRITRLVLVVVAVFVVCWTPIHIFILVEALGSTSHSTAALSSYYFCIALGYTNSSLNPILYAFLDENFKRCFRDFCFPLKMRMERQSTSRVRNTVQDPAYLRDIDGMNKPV
T1 sequence (P35372 whole entry): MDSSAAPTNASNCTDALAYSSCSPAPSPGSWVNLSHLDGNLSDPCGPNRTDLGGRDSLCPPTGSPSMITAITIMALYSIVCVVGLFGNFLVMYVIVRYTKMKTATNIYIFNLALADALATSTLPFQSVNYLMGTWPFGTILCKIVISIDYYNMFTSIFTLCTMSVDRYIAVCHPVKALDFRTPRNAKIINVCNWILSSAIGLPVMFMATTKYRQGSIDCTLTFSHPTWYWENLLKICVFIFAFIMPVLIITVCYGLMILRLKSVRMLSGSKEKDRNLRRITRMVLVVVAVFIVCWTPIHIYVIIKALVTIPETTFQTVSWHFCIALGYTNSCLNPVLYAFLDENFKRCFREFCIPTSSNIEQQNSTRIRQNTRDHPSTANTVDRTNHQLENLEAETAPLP

As for `O=C1[C@H]2O[C@@]34CC[C@@]5(OCOc6c(O)ccc7c6[C@@]3(CCN(CCc3ccccc3)[C@@H]4C7)[C@H]25)N1Cc1ccccc1`, the results for the Ki (on Mu-type opioid receptor [1]; in data set [2]; in data set [3]) were 45.9 nM, 2.59 nM and 588 nM, respectively. For the same compound, the Ratio Ki in the data set filed under Mus musculus [4] came out at 17.7; in data set [5], 227. Further, the EC50 (as a rule, the concentration at which the effect is half-maximal) at Mu-type opioid receptor [6] was 2.3 nM; in data set [8], 9.2 nM; on Mu-type opioid receptor [10], 639 nM; in [12] it was 20.5 nM; in data set [14] it was 12500 nM. Further, the Emax (usually the greatest response seen or fitted, relative to the assay's reference) on Mu-type opioid receptor [7] turned out to be 83%; in [9] it was 115%; at Mu-type opioid receptor [11], 40.2%; in data set [13], 108%; in [15] it was 22.6%.
On to `CC(C)CN1CC[C@@]23c4c5ccc(O)c4OCO[C@]46CC[C@@]2(O[C@H](C(=O)N4Cc2ccccc2)[C@H]63)[C@H]1C5`, for which the Ki (in general, the equilibrium dissociation constant of an inhibitor or competing ligand from its target) on Mu-type opioid receptor [1] turned out to be 186 nM; in data set [2], 7 nM; in data set [3], 119 nM. Besides, the Ratio Ki in the data set listed under Mus musculus [4] is 26.6; in data set [5], 17. Besides, the concentration giving a half-maximal response (EC50) is 223 nM at Mu-type opioid receptor [6]; 15.6 nM in [8]; 760 nM in [16]; 400 nM at Mu-type opioid receptor [10]; 140 nM in data set [12]; 333 nM in data set [14]. Besides, the maximal response (Emax) is 8.4% on Mu-type opioid receptor [7]; 96.4% in data set [9]; 65.6% in [17]; 12.2% at Mu-type opioid receptor [11]; 130% in data set [13]; 57.9% in [15].
Turning to `C=CCN1C[C@H](C)N([C@H](c2ccc(C(=O)N(CC)CC)cc2)c2cccc(OC)c2)C[C@H]1C` [SNC-80], the inhibition constant (Ki) was 695 nM on Mu-type opioid receptor [1] and greater than 1000 nM in data set [3]. In addition, the Emax on Mu-type opioid receptor [11] came to 6.8%; in data set [15], 5.9%.
As for `O=C1[C@H]2O[C@@]34CC[C@@]5(OCOc6c(O)ccc7c6[C@@]3(CCN(CC3CC3)[C@@H]4C7)[C@H]25)N1CCc1ccccc1`, the Ki on Mu-type opioid receptor [1] is 1.75 nM; in data set [2] it was 1.16 nM; in [3], 1.94 nM. Further, the results for the Ratio Ki (in the data set listed under Mus musculus [4]; in data set [5]) were 1.5 and 1.7, respectively. Besides, the half-maximal effective concentration (EC50) at Mu-type opioid receptor [6] stood at 2.1 nM; in data set [8], 0.41 nM; in [16], 3.9 nM; at Mu-type opioid receptor [10] it was 5.2 nM; in [12] it was 0.62 nM; in [14] it was 2.4 nM. Besides, the maximal effect (Emax) on Mu-type opioid receptor [7] was 19.7%; in data set [9] it was 103%; in data set [17] it was 51.2%; on Mu-type opioid receptor [11] it was 4.8%; in data set [13], 90.6%; in [15], 75.8%.
With `O=C1[C@H]2O[C@@]34CC[C@@]5(OCOc6c(O)ccc7c6[C@@]3(CCN(CC3CC3)[C@@H]4C7)[C@H]25)N1Cc1ccccc1`, the Ki at Mu-type opioid receptor [1] turned out to be 3.14 nM; in [2], 0.313 nM; in data set [3], 5.14 nM. For the same compound, the Ratio Ki in the data set filed under Mus musculus [4] was 10; in data set [5] it was 16.4. Further, the EC50 was found to be 2.8 nM on Mu-type opioid receptor [6]; 1.1 nM in data set [8]; 80.5 nM in data set [16]; 1.8 nM at Mu-type opioid receptor [10]; 1.54 nM in data set [12]; 39.8 nM in [14]. Besides, the maximum response (Emax) on Mu-type opioid receptor [7] was found to be 13.7%; in data set [9] it was 92.8%; in [17], 69.1%; on Mu-type opioid receptor [11], 9.6%; in [13], 88.7%; in data set [15] it was 50.5%.
Regarding `CN1CC[C@@]23c4c5ccc(O)c4OCO[C@]46CC[C@@]2(O[C@H](C(=O)N4Cc2ccccc2)[C@H]63)[C@H]1C5`, the Ki on Mu-type opioid receptor [1] amounted to 23.3 nM; in [2], 1.94 nM; in data set [3], 200 nM. For the same compound, the Ratio Ki was determined as 12 in the data set listed under Mus musculus [4] and 103 in data set [5]. The concentration for a half-maximal effect (EC50) came to 113 nM at Mu-type opioid receptor [6]; 11 nM in [8]; 478 nM in [16]; 1350 nM at Mu-type opioid receptor [10]; 141 nM in [12]; 307 nM in [14]. Besides, the maximal response (Emax) at Mu-type opioid receptor [7] was determined as 110%; in data set [9], 112%; in data set [17] it was 83.6%; at Mu-type opioid receptor [11], 36.1%; in data set [13], 138%; in data set [15], 79.2%. In the data set on Mus musculus [18], the inhibition entry was “Dose-dependent effect”. In addition, the ED50 (usually the midpoint of the dose-response relation) in the data set with Mus musculus [18] (0.25 h) was found to be 5.26 mg/kg. In the data set on Mus musculus [19], the Activity result is on record as “Non-toxic”.
With `COc1ccc2c(c1O)[C@]13CCN(CC4CC4)[C@H](C2)[C@]12CC[C@]1(O)[C@H]3[C@H](O2)C(=O)N1Cc1ccccc1`, the inhibition constant Ki on Mu-type opioid receptor [1] is 47.7 nM; in data set [2], 175 nM; in [3], 248 nM. In addition, the Ratio Ki in the data set listed under Mus musculus [4] worked out at 0.27; in data set [5] it was 1.4.
Consider `O=C1[C@H]2O[C@@]34CC[C@@]5(OCOc6c(O)ccc7c6[C@@]3(CCN(CC3CC3)[C@@H]4C7)[C@H]25)N1c1ccccc1`, for which the Ki worked out at 4.61 nM at Mu-type opioid receptor [1], 0.534 nM in data set [2] and 1.69 nM in data set [3]. In addition, the values for the Ratio Ki (in the data set listed under Mus musculus [4]; in data set [5]) were 8.6 and 3.2, respectively. Further, the EC50 at Mu-type opioid receptor [6] was found to be 9 nM; in [8], 0.98 nM; in data set [16], 6.5 nM; at Mu-type opioid receptor [10] it was 1.2 nM; in [12], 0.39 nM; in data set [14], 1.2 nM. The maximal response (Emax) on Mu-type opioid receptor [7] worked out at 25.6%; in [9], 118%; in data set [17], 42.9%; on Mu-type opioid receptor [11], 8.8%; in [13], 123%; in data set [15], 80.4%.
For `C=CCN1CC[C@@]23c4c5ccc(O)c4OCO[C@]46CC[C@@]2(O[C@H](C(=O)N4Cc2ccccc2)[C@H]63)[C@H]1C5`, the Ki on Mu-type opioid receptor [1] turned out to be 68.4 nM; in data set [2], 1.23 nM; in data set [3], 56.6 nM. The results for the Ratio Ki (in the data set filed under Mus musculus [4]; in data set [5]) were 55.8 and 46.2, respectively. Besides, the EC50 on Mu-type opioid receptor [6] worked out at 2.7 nM; in data set [8] it was 6.5 nM; in [16], 231 nM; on Mu-type opioid receptor [10], 5.1 nM; in data set [12], 2 nM. Also, the maximal effect (Emax) on Mu-type opioid receptor [7] was 5.4%; in data set [9] it was 94.6%; in [17] it was 74%; on Mu-type opioid receptor [11] it was 11.3%; in data set [13] it was 77.2%.
